In ChEMBL document CHEMBL1833793 (Bioorg Med Chem Lett, 2011):

Columns and labels:
[1] = Drug uptake in brain of cPP-induced feeding rat model at 10 mg/kg, po after 6 hrs; type: ADME, organism-based; parameters: dose 10 mg/kg, route oral; conditions: read-out: Drug uptake
In short: (§1)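 Satellite rats (n = 2/dose) sampled each week alongside the cPP feeding test; Lu-series dosed po at 3, 10 or 30 mg/kg as suspension in 20% HP-β-cyclodextrin; plasma (ng/mL) and brain tissue (ng/g) levels taken at 1, 2, 4, 6 and 24 h post-dose; mean ± SD reported.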

[2] = Plasma concentration in cPP-induced feeding rat model at 10 mg/kg, po after 1 hr; type: ADME, organism-based; parameters: dose 10 mg/kg, route oral; in short: as §1
[3] = target: Voltage-gated inwardly rectifying potassium channel KCNH2 (Homo sapiens, UniProt Q12809); assay: Inhibition of human ERG by patch-clamp assay
Sequence of Voltage-gated inwardly rectifying potassium channel KCNH2 (Q12809 whole entry): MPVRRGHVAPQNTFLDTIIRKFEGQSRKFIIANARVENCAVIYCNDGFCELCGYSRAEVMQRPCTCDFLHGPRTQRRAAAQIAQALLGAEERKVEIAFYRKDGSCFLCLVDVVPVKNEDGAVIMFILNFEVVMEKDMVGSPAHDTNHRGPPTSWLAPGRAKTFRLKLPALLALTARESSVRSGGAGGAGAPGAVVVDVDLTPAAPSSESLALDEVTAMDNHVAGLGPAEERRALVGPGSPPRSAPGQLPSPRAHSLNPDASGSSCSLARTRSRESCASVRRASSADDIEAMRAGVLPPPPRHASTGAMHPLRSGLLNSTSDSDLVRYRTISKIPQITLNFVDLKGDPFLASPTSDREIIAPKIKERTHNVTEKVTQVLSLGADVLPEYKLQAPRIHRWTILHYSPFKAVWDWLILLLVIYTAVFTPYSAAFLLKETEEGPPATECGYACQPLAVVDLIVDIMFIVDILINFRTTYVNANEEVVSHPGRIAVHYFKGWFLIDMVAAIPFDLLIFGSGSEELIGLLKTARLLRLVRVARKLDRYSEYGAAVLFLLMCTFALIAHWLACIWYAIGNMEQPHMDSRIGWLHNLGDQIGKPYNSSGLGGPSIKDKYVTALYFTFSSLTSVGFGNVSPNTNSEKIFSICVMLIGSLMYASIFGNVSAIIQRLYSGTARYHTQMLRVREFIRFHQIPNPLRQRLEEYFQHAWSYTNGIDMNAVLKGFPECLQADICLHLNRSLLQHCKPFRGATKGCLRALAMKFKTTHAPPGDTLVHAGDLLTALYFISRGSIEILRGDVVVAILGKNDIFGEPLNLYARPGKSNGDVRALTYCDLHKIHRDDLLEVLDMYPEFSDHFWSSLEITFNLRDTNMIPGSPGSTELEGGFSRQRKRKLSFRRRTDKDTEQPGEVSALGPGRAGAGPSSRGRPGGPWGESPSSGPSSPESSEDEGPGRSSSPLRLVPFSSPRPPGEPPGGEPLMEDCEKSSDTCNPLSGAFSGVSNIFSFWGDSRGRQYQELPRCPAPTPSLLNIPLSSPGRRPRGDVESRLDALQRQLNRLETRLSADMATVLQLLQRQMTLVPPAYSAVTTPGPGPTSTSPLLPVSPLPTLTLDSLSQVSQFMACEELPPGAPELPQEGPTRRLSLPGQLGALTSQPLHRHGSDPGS

[4] = Plasma concentration in cPP-induced feeding rat model at 3 mg/kg, po after 6 hrs; type: ADME, organism-based; parameters: dose 3 mg/kg, route oral
In short: (§2)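 Satellite rats (n = 2/dose per week), cannulated in the lateral cerebral ventricle for the feeding study, dosed orally at 3, 10 or 30 mg/kg as a suspension in 20% HP-β-cyclodextrin. Plasma was sampled 1, 2, 4, 6 or 24 h after dosing, alongside i.c.v. cPP (0.6 nmol) feeding tests. Values are given as mean with SD.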

[5] = Plasma clearance in mouse at 1 mg/kg, iv and 2 mg/kg, po by HPLC analysis; type: ADME, organism-based
[6] = Volume of distribution at steady state in mouse at 1 mg/kg, iv and 2 mg/kg, po by HPLC analysis; type: ADME, organism-based; conditions: in vivo, read-out: Vdss
[7] = test system: Rattus norvegicus; assay: Antistress activity against chronic mild stress Sprague-Dawley rat model assessed as increase in sucrose consumption at 10 mg/kg, ip bid measured after 4 weeks; type: functional; conditions: route intraperitoneal
[8] = target: T1, Cytochrome P450 1A2 (Homo sapiens, UniProt P05177); assay: Inhibition of CYP1A2; type: ADME
T1 sequence (P05177 whole entry): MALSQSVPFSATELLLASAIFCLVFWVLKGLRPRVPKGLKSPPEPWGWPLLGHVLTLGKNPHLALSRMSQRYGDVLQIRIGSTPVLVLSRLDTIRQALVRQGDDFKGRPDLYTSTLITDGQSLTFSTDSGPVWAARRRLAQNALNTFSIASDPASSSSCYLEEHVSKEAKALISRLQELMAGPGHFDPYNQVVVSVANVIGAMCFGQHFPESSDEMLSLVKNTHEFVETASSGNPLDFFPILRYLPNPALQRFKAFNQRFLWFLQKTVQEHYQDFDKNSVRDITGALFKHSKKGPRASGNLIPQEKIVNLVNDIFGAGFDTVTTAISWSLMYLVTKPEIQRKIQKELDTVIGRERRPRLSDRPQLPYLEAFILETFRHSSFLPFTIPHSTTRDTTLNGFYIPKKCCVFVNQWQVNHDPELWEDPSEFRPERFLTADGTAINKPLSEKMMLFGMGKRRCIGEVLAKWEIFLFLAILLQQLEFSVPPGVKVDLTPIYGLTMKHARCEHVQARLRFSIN

[9] = Drug uptake in brain of cPP-induced feeding rat model at 30 mg/kg, po after 1 hr; type: ADME, organism-based; parameters: dose 30 mg/kg, route oral; conditions: read-out: Drug uptake; in short: as §1
[10] = Drug uptake in brain of cPP-induced feeding rat model at 10 mg/kg, po after 4 hrs; type: ADME, organism-based; parameters: dose 10 mg/kg, route oral; conditions: read-out: Drug uptake; in short: as §1
[11] = Plasma concentration in cPP-induced feeding rat model at 10 mg/kg, po after 2 hrs; type: ADME, organism-based; parameters: dose 10 mg/kg, route oral; in short: as §1
[12] = target: T2, Neuropeptide Y receptor type 5 (Rattus norvegicus, UniProt Q63634); assay: Antagonist activity at rat NPY5 receptor; type: functional
T2 sequence (Q63634 whole entry): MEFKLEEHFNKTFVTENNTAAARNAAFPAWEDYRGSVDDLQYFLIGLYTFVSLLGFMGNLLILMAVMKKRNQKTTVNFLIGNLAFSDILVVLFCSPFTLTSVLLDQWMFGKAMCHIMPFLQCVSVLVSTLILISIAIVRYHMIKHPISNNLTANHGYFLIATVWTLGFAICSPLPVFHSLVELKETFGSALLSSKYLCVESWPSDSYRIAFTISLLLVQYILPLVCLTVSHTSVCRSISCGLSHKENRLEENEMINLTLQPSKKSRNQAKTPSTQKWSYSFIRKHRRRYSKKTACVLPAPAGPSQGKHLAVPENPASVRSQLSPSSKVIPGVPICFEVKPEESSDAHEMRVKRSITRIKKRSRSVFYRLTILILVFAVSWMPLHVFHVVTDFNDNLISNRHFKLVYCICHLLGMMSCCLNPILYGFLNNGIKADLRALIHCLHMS

[13] = test system: Liver microsomes; assay: Intrinsic clearance in rat liver microsome; type: ADME
[14] = Plasma concentration in cPP-induced feeding rat model at 30 mg/kg, po after 2 hrs; type: ADME, organism-based; parameters: dose 30 mg/kg, route oral; in short: as §2
[15] = Drug uptake in brain of cPP-induced feeding rat model at 3 mg/kg, po after 1 hr; type: ADME, organism-based; parameters: dose 3 mg/kg, route oral; conditions: read-out: Drug uptake; in short: as §1
[16] = Half life in Sprague-Dawley rat at 1 mg/kg, iv and 2 mg/kg, po by HPLC analysis; type: ADME, organism-based; conditions: in vivo
In short: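 Cannulated (jugular and carotid) male Sprague-Dawley rats, 200–250 g, n = 2; 1 mg/kg iv and 2 mg/kg po crossover after 24 h washout; dosed in 20% β-cyclodextrin pH-adjusted with methanesulfonic acid; 12 serial blood samples over 24 h; plasma by LC-MS/MS; noncompartmental analysis.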

[17] = Plasma clearance in Sprague-Dawley rat at 1 mg/kg, iv and 2 mg/kg, po by HPLC analysis; type: ADME, organism-based
In short: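 Male Sprague-Dawley rats (200–250 g, n = 2) with jugular and carotid cannulae, dosed 1 mg/kg iv and 2 mg/kg po in crossover after 24 h washout. Vehicle was 20% beta cyclodextrin, pH adjusted with methanesulfonic acid to give a solution. Automated serial blood sampling took 12 time points over 24 h. Plasma was quantified by HPLC-MS/MS, with noncompartmental analysis.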

[18] = Plasma concentration in cPP-induced feeding rat model at 3 mg/kg, po after 2 hrs; type: ADME, organism-based; parameters: dose 3 mg/kg, route oral; in short: as §1
[19] = Oral bioavailability in mouse at 2 mg/kg by HPLC analysis; type: ADME, organism-based; conditions: in vivo
[20] = Drug uptake in brain of cPP-induced feeding rat model at 30 mg/kg, po after 4 hrs; type: ADME, organism-based; parameters: dose 30 mg/kg, route oral; conditions: read-out: Drug uptake; in short: as §1
[21] = target: Cytochrome P450 2C9 (Homo sapiens, UniProt P11712); assay: Inhibition of CYP2C9; type: ADME
Sequence of Cytochrome P450 2C9 (P11712 whole entry): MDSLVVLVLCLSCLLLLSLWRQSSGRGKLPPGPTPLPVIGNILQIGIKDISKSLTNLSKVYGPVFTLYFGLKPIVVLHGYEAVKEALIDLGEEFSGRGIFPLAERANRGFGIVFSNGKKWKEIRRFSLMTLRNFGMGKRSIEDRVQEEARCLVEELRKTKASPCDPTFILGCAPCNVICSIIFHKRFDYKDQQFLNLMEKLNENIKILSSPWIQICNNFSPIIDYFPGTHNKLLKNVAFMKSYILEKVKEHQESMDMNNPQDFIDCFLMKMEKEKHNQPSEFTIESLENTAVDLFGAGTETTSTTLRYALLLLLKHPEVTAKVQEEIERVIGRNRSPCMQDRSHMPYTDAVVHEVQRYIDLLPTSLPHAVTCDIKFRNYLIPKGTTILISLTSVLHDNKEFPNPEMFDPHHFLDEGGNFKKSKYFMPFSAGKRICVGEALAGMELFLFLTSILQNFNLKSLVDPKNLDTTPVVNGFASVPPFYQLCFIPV

[22] = target: T3, Neuropeptide Y receptor type 2 (Homo sapiens, UniProt P49146); assay: Antagonist activity at human NPY2 receptor assessed as calcium mobilization by FLIPR assay; type: functional
T3 sequence (P49146 whole entry): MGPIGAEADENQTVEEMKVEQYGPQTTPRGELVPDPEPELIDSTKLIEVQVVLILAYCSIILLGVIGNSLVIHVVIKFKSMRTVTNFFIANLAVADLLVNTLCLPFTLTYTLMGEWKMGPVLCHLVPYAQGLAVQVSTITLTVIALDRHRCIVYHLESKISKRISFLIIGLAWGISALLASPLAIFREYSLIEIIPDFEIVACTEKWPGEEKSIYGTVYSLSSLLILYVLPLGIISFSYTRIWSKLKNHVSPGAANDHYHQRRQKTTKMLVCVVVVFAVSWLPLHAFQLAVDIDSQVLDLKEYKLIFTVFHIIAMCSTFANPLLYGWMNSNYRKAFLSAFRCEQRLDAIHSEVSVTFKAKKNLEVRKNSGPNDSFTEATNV

concentration at 6 h [1]: 124 ng/g
concentration at 1 h [2]: 159 ng/mL
concentration at 6 h [4]: 30 ng/mL
clearance [5]: 5 mL/min/kg
Vd [6]: 3.6 L/kg
IC50 [8]: > 10 µM
concentration at 1 h [9]: 288 ng/g
concentration at 4 h [10]: 172 ng/g
concentration at 2 h [11]: 260 ng/mL
Ki [12]: 0.0014 µM
CL [13]: 40 mL/min
concentration at 2 h [14]: 337 ng/mL
concentration at 1 h [15]: 54 ng/g
half-life [16]: 6.3 h
clearance [17]: 18.3 mL/min/kg
concentration at 2 h [18]: 87 ng/mL
bioavailability [19]: 42%
concentration at 4 h [20]: 643 ng/g
IC50 [21]: > 10 µM
IC50 [22]: > 1 µM
SMILES: CS(=O)(=O)NC[C@H]1CC[C@H](Nc2nc3c(s2)CCSc2ccccc2-3)CC1
IC50 [3]: > 10 µM
Activity [7]: >10%
